Compound activity deposited in PubChem BioAssay by Johns Hopkins Ion Channel Center.
KCNK3 block: human KCNK3 channel inhibitors, primary screen, CHO cells, FluxOR thallium flux, B-score. Potassium channel subfamily K member 3 (Homo sapiens), O14649. FluxOR fluorescence; stronger effect = lower value. B-score at 10 µM. 340,000 compounds, 0.84% hits;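 active = B-score under library mean minus 4 SD, starting fluorescence ratio at most library mean plus 5 SD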;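 also: more negative B-score means stronger inhibition of thallium flux through KCNK3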
KCNQ1 block: inhibitors of human KCNQ1 channel, primary screen, cell-based, thallium flux, high-throughput; Potassium voltage-gated channel subfamily KQT member 1 (Homo sapiens), P51787; CHO-K1 KCNQ1, FluxOR thallium flux fluorescence; stronger effect = higher value; B-score at 10 µM; 310,000 compounds, 1.3% hits;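 active = compounds whose thallium flux B-score, printed positive for inhibition, exceeds three library SD while starting fluorescence stays within three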;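 also: channel opened by potassium depolarization with thallium stimulus after 20 min compound exposure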
hERG rescue: hERG rescue from dofetilide block, primary screen, cell-based, CHO-hERG, FluxOR thallium flux, dofetilide IC70; dofetilide IC70 present; Voltage-gated inwardly rectifying potassium channel KCNH2 (Homo sapiens), Q12809; activation (rescue from dofetilide block), less the hit threshold, % at 10 µM; 310,000 compounds, 0.51% hits;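 active = activation above the mean of controls blocked by dofetilide plus 5 SD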;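 also: thallium influx through hERG after potassium depolarization seen as dye fluorescence rise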
KCNQ1 pot: potentiators or activators of KCNQ1 channel, primary screen, cell-based, thallium flux, high-throughput. B-score at 10 µM. Potassium voltage-gated channel subfamily KQT member 1 (Homo sapiens), P51787. CHO-K1 KCNQ1, thallium flux FluxOR fluorescence; stronger effect = higher value. 310,000 compounds, 0.35% hits. AID 2648, 2010;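 active = fluorescence ratio B-score, a plate-corrected score, at least three library SD, with initial intensity B-score within 5 SD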
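System: Stable KCNQ1 CHO-K1 line | Incubation: 90 min dye loading and 20 min compound exposure, both at room temperature | Measure: Ratio B score | Medium: Assay buffer for compound exposure, DMSO matched across wells | Compound dosing: Single-concentration screen | Probe or stimulus: K+/Tl+ depolarizing stimulus | Measured by: Kinetic FluxOR fluorescence, 10 s baseline plus 110 s post-stimulus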
KCNK9 block: KCNK9 potassium channel inhibitors, primary screen, HEK293 cells, thallium flux | FluxOR thallium flux fluorescence; stronger effect = lower value | B-score at 10 µM | 310,000 compounds, 1.2% hits | AID 488922, 2010;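 active = ratio B-score over 3 SD below the library mean, with starting fluorescence within 5 SD of its mean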;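 also: negative B-score means less thallium flux so channel inhibition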
Target sequence (Q9NPC2 whole entry, looked up): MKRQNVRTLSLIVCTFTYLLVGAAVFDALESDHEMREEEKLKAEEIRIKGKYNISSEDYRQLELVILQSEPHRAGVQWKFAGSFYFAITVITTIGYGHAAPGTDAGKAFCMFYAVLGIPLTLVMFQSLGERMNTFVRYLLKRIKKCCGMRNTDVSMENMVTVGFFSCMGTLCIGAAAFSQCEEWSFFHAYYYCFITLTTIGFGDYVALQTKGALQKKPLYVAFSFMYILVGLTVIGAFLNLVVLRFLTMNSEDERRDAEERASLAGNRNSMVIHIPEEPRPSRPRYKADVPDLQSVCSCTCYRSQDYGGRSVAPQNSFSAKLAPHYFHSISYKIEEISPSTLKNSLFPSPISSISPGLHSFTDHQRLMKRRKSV
Kir21 block: inhibitors of mouse Kir2.1 inward-rectifier potassium channel. 310,000 compounds, 0.85% hits. B-score at 10 µM. Inward rectifier potassium channel 2 (Mus musculus), P35561. HEK293-Kir2.1, FluxOR thallium flux fluorescence; stronger effect = lower value;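 active = fluorescence ratio B-score at or below minus 3 SD of library scores, with starting-brightness B-score within 2 SD, cut at about -4.2 in these data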;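 also: channel flux triggered by added potassium and thallium sulfate stimulus; B-score of peak minus minimum fluorescence over baseline after thallium stimulus; more negative B-score means stronger Kir2.1 block with less thallium influx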
KCNK9 block conf: KCNK9 potassium channel inhibitors, confirmation, HEK293 cells, thallium flux, duplicate; shares compounds with KCNK9 block; FluxOR thallium flux fluorescence; inhibition, % at 10 µM; 4,900 compounds, 43% hits; AID 492992, 2010;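 active = thallium signal inhibited by more than 5 SD of the compound-free buffer control wells, on both duplicate plates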;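 also: 0% = assay buffer control wells without compound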
Kir21 sel: mouse Kir2.1 channel inhibition, confirmation, selectivity assay for KCNK9 modulator project, cell-based, HEK293, thallium flux. shares compounds with KCNK9 block. Kir2.1 cells, FluxOR thallium flux fluorescence. inhibition, % at 10 µM. 4,900 compounds, 4% hits. AID 492993, 2010;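 active = thallium signal drop more than 5 SD beyond the mean of the no-compound control wells, seen in both duplicate plates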;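 also: signal is fluorescence rise after thallium addition divided by baseline fluorescence; plate controls were assay buffer only for no effect and full block by chlorpromazine control for full effect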
HEK293 Tl ctr: thallium flux in non-induced HEK293 cells, confirmation, counter-screen for KCNK9 inhibitor project, cell-based, second counter screen, non-induced KCNK9-HEK293; shares compounds with KCNK9 block; AID 492997, 2010; FluxOR thallium flux; inhibition, % at 10 µM; 4,900 compounds, 40% hits;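 active = thallium signal drop beyond 5 SD of the untreated control mean, on both duplicate plates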;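 also: plate controls were buffer only IC0 wells for no effect and SID17386958 at its maximal inhibitory level for full effect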
Active calls of the source: *; i = inactive; x = no result shown. Shown are actives, neighbours in structure and some others; about 3.8% of the full set was active somewhere.

SMILES | KCNK3 block | KCNQ1 block | hERG rescue | KCNQ1 pot | KCNK9 block | Kir21 block | KCNK9 block conf | Kir21 sel | HEK293 Tl ctr
Cc1cc(NC(=O)C(C)C)ncc1NC(=O)c1ccccn1 | i | i | -1.4 | i | i | 1.21 | i | i | i
CCOc1ccc(NC(=O)c2cc3ccccc3cc2OC)cc1 | i | i | -7.9 | i | i | 1.94 | x | x | x
CC(=O)c1cc2c(cc1NC(=O)CN(C)S(=O)(=O)c1cccs1)OCO2 | i | x | x | x | x | x | x | x | x
COc1ccc2c(c1)Cc1sc(NC(=O)c3ccco3)nc1-2 | i | i | -1.8 | i | i | -0.25 | x | x | x
CCNC(=O)NC(=O)C(C)OC(=O)CCCc1nc2ccccc2s1 (stereo not given) | i | i | -12.7 | i | i | 1.93 | x | x | x
CCOC(=O)CC1CCCCN1Cc1cn[nH]c1-c1ccc(F)cc1F (stereo not given) | i | i | -12.4 | i | i | -1.46 | x | x | x
CCOC(=O)c1ccc(N2C(=O)c3n[nH]c(-c4ccco4)c3C2c2cccc([N+](=O)[O-])c2)cc1 (stereo not given) | i | i | -8.3 | i | -9.44* | 2.39 | 64.0%* | i | 30.5%*
COc1cc(C)nc(N(Cc2ccccc2)S(=O)(=O)c2ccccc2)n1 | i | i | -12.1 | i | -16.3* | 0.15 | 56.5%* | i | 44.0%*
Cc1cccc(CCNC(=O)c2cccc3c2C(=O)N(C2CCCCC2)C3)c1 | i | i | -16.1 | i | i | 0.03 | x | x | x
COc1ccc(OC)c(NS(=O)(=O)c2cccc3cccnc23)c1 | i | i | -3.6 | i | i | -0.31 | x | x | x
C=CCn1c(=O)c2ccccc2n2c(SCC(C)=O)nnc12 | i | i | -5.7 | i | i | 0.25 | x | x | x
CN(Cc1ccccc1)C(=O)CSc1nc2c(c(C(F)(F)F)n1)CCc1ccccc1-2 | i | i | -7.1 | i | i | 0.56 | i | i | i
COc1ccc(OC)c(S(=O)(=O)N2CCN(c3c(C)cccc3C)CC2)c1 | i | i | -16.7 | i | -11* | 1.76 | 52.5%* | i | 34.0%*
Cc1ccc(C(=O)c2c(NC(=O)c3ccccc3C)sc(C)c2C)cc1 | i | i | -10.3 | i | i | -0.29 | i | i | i
CCOc1ccccc1Oc1cn[nH]c1-c1ccc(O)cc1O | i | i | -10.9 | i | -10.4* | -1.78 | 32.5%* | i | i
CC(=O)Nc1ccc(CN2CCCC(C(=O)c3cccc(C(F)(F)F)c3)C2)cc1 (stereo not given) | i | i | -11.3 | i | i | -0.88 | x | x | x
CC/C(=N\N=C1\SC(C)C(=O)N1Cc1ccco1)c1ccccc1 (stereo not given) | i | i | -12.3 | i | i | 0.36 | i | i | 26.0%*
COc1ccc(/C=C/c2nc3ccccc3n2Cc2ccc(OC)c(OC)c2)cc1 | i | i | -3.2 | i | -8.12* | -2.19 | 58.5%* | i | 33.0%*
Cc1ccc(C(=O)OCC(=O)N2C(C)CCCC2C)cc1S(=O)(=O)N1CCCCC1 (stereo not given) | i | i | -9.2 | i | i | -0.12 | x | x | x
CC(=O)Nc1ccc(OCCOc2ccc([N+](=O)[O-])cc2)cc1 | i | i | -4.3 | i | i | -0.41 | x | x | x
CCCCOc1ccc(-c2[nH]ncc2C=O)cc1 | i | i | -14.4 | i | i | 2.55 | x | x | x
CCCCC(=NCCc1c(C)[nH]c2ccccc12)C1=C(O)CC(c2ccccc2)CC1=O (stereo not given) | i | i | -9.9 | i | i | 0.08 | i | i | i
Cc1cccc(NC(=O)CN2CCC(C(=O)c3ccc4c(c3)OCCO4)CC2)c1 | i | i | -9.9 | i | i | 1.59 | i | i | i
CCCNC(=O)c1onc(CSc2ccc(F)c(F)c2)c1C(=O)NCCC | x | i | -6.6 | i | i | 0.39 | x | x | x
O=C(NCCN1CCOCC1)c1cccc(S(=O)(=O)N2CCCC2)c1 | i | i | -2.8 | i | i | 0.84 | x | x | x
SMILES | KCNK3 block | KCNQ1 block | hERG rescue | KCNQ1 pot | KCNK9 block | Kir21 block | KCNK9 block conf | Kir21 sel | HEK293 Tl ctr
Cn1c(Oc2ccc(F)cc2)c(C=O)c2ccccc21 | i | i | -4.5 | i | i | -2.52 | x | x | x
CC1=NNC(=O)/C1=C\c1cn(-c2ccccc2)nc1-c1ccccc1 | i | i | -20.1 | i | i | -0.07 | i | i | i
CN(C)S(=O)(=O)c1cc(NC(=O)CSc2nn(-c3ccc(Cl)cc3)c(=S)s2)ccc1Cl | i | i | -12.4 | i | i | -0.07 | x | x | x
CC(C)C(NC(=O)c1c(F)cccc1F)C(=O)NCCc1ccc(S(N)(=O)=O)cc1 (stereo not given) | i | i | -7.8 | i | i | 0.63 | x | x | x
CCCCCCCCNC(=O)/C(C#N)=C/c1ccc(SC)cc1 | i | i | -3.7 | i | i | -0.01 | i | i | i
OCCC1CN(Cc2cccc3nonc23)CCN1Cc1ccsc1 (stereo not given) | i | i | -7.9 | i | i | 0.11 | x | x | x
COc1ccc(CCC(=O)N2CCN(c3cccc(C)c3C)CC2)cc1 | i | i | -12.9 | i | i | -2.06 | i | i | i
O=C(c1sc2ccccc2c1Cl)N1CCN(c2ccccc2F)CC1 | i | i | -7.3 | i | i | -0.62 | i | i | i
